Measurements taken from ChEMBL document CHEMBL1772965, “Analogues and derivatives of oncrasin-1, a novel inhibitor of the C-terminal domain of RNA polymerase II and their antitumor activities” (J Med Chem, 2011).

Experiments:
[1] = Stability of compound at pH 7.4; assay type: physicochemical; conditions: buffer
[2] = Stability of compound at pH 2; assay type: physicochemical; conditions: buffer
[3] = Cytotoxicity against human T29 cells assessed as cell viability after 3 days by sulforhodamine B assay; assay type: cell-based; conditions: T29, 72 h
Outline: (§1)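 Monolayer cultures were grown in RPMI-1640 or DMEM with 10% heat-inactivated fetal calf serum and penicillin/streptomycin, at 37°C and 5% CO2. Cells were exposed for 3 days to compound from 10−4.5 M (31.6 μM) down to 10−8 M (10 nM), with 1% DMSO as the control. Viability was read by sulforhodamine B. IC50 was the dose halving surviving cells versus control, run in quadruplicate and repeated at least three times.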

NCI-H460 = assay: Cytotoxicity against human H460 cells assessed as cell viability after 3 days by sulforhodamine B assay; assay type: functional, cell-based; conditions: NCI-H460, 72 h; outline: as §1
[4] = Stability of compound at pH 6; assay type: physicochemical; conditions: buffer
[5] = Stability of compound at pH 4; assay type: physicochemical; conditions: buffer
[6] = Stability of compound at pH 9; assay type: physicochemical; conditions: buffer
[7] = Cytotoxicity against mutant K-ras-transformed human T29Kt1 cells assessed as cell viability after 3 days by sulforhodamine B assay; assay type: functional, cell-based; conditions: T29Kt1, 72 h; outline: as §1

| Stability [1] | Stability [2] | Stability [4] | Stability [5] | Stability [6] | Structure (SMILES) | IC50 [3] [nM] | IC50 (NCI-H460) [nM] | IC50 [7] [nM] |
| --- | --- | --- | --- | --- | --- | --- | --- | --- |
| Stable | Unstable | Stable | Stable | Stable | O=[N+]([O-])c1cccc(Cn2cc(CO)c3ccccc32)c1 | > 31600 | 39 | 390 |
| Stable | Unstable | Stable | Stable | Stable | OCc1cn(Cc2ccccc2Cl)c2ccccc12 | > 31600 | 100 | 2510 |
| Stable | Unstable | Stable | Stable | Stable | OCc1cn(Cc2ccc(Cl)c(Cl)c2)c2ccccc12 | > 31600 | 31 | 310 |
| Stable | Unstable | Stable | Stable | Stable | Cn1cc(CO)c2cc(F)ccc21 | > 31600 | 16900 | 13800 |
| Stable | Unstable | Stable | Stable | Stable | OCc1cn(Cc2cccc(I)c2)c2ccccc12 | > 31600 | 100 | 20 |
| Stable | Unstable | Stable | Stable | Stable | Cc1cccc(Cn2cc(CO)c3ccccc32)c1 | > 31600 | 31 | 1000 |
| Stable | Unstable | Stable | Stable | Stable | OCc1cn(Cc2ccc(F)cc2)c2ccccc12 | 17000 | 118 | 30 |
| Stable | Unstable | Stable | Stable | Stable | OCc1cn(Cc2cccc(C(F)(F)F)c2)c2ccccc12 | > 31600 | 39 | 560 |
| Stable | Unstable | Stable | Stable | Stable | Cc1ccc(Cn2cc(CO)c3ccccc32)cc1 | > 31600 | 31 | 150 |
| Stable | Unstable | Stable | Stable | Stable | OCc1cn(Cc2ccccc2)c2ccccc12 | 14500 | 112 | 30 |
| Stable | Unstable | Stable | Stable | Stable | Cc1ccc(Cn2cc(CO)c3cc(F)ccc32)cc1 | 11700 | 10 | 30 |
| Stable | Unstable | Stable | Stable | Stable | OCc1cn(Cc2ccc(Cl)cc2)c2ccc(F)cc12 | 8120 | 30 | 80 |
| Stable | Unstable | Stable | Stable | Stable | OCc1cn(Cc2cccc(F)c2)c2ccccc12 | > 31600 | 40 | 20 |

More lines, now with the values behind:

| Structure (SMILES) | Stability [1] | Stability [2] | Stability [4] | Stability [5] | Stability [6] | IC50 [3] [nM] | IC50 (NCI-H460) [nM] | IC50 [7] [nM] |
| --- | --- | --- | --- | --- | --- | --- | --- | --- |
| OCc1cn(Cc2ccc(Cl)cc2Cl)c2ccccc12 | Stable | Unstable | Stable | Stable | Stable | > 31600 | 79 | 1580 |
| O=Cc1cn(Cc2ccccc2F)c2ccccc12 | Stable | Stable | – | – | – | > 31600 | 100 | 310 |
| O=Cc1cn(Cc2ccc(Br)c(Br)c2)c2ccccc12 | Stable | Stable | – | – | – | > 31600 | 63 | 630 |
| O=Cc1cn(Cc2ccc(Cl)cc2)c2cc(Br)ccc12 | Stable | Stable | – | – | – | 21000 | 90 | 32000 |
| O=CC1C(=O)N(Cc2ccc(Cl)cc2)c2cc(Cl)ccc21 (stereo not given) | Stable | Stable | – | – | – | 18600 | 18200 | 18200 |
| O=Cc1cn(Cc2cccc(Cl)c2)c2ccccc12 | Stable | Stable | – | – | – | > 31600 | 37 | 370 |
| O=Cc1cn(Cc2ccc(Br)cc2)c2ccccc12 | Stable | Stable | – | – | – | > 31600 | 31 | 250 |
| O=Cc1cn(Cc2cccc(F)c2)c2ccccc12 | Stable | Stable | – | – | – | > 31600 | 31 | 2630 |
| O=Cc1cn(Cc2cccc([N+](=O)[O-])c2)c2ccccc12 | Stable | Stable | – | – | – | > 31600 | 39 | 500 |
| COc1ccc(Cn2cc(CO)c3ccccc32)cc1 | Stable | Unstable | Stable | Stable | Stable | > 31600 | 79 | 63 |
| O=Cc1cn(Cc2ccc(Cl)cc2)c2ccc(F)cc12 | Stable | Stable | – | – | – | > 31600 | 290 | 9090 |
| Cc1ccc(Cn2cc(C=O)c3ccccc32)cc1 | Stable | Stable | – | – | – | > 31600 | 63 | 3980 |
| O=Cc1cn(Cc2ccc(Cl)cc2)c2ccccc12 | Stable | Stable | – | – | – | > 31600 | 250 | 2510 |
| O=Cc1cn(Cc2ccc(Cl)cc2Cl)c2ccccc12 | Stable | Stable | – | – | – | > 31600 | 100 | 1580 |
| CC(C)Cn1cc(C=O)c2ccccc21 | Stable | Stable | – | – | – | > 31600 | 1990 | > 31600 |
| O=Cc1cn(Cc2ccccc2)c2ccccc12 | Stable | Stable | – | – | – | > 31600 | 45 | 5000 |
| Cc1cccc(Cn2cc(C=O)c3ccccc32)c1 | Stable | Stable | – | – | – | > 31600 | 39 | 6300 |
| O=Cc1cn(Cc2cccc(C(F)(F)F)c2)c2ccccc12 | Stable | Stable | – | – | – | > 31600 | 140 | 1780 |
